# Bioassay records as filed in PubChem.
# HCT116 PTEN-null = growth suppression of PTEN-null HCT116, primary screen, cell-based, CellTiter-Glo; HCT116 PTEN-null viability, 60 h; hits give low values; viability, % at 10 µM; actives 1.2% (n = 140,000); AID 827, 2007;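 active = viability at or below a set limit, 4 SD under the median of all tested compounds, cut at about 3.7% in these data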;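 note: PTEN knockout HCT116 line with beta catenin targeted HCT116 as companion control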
# HCT116 bCat-KO = primary screen for growth suppressors in beta-catenin knockout HCT116 cells (colon tumor, human) | HCT116 beta-catenin knockout viability, CellTiter-Glo, 60 h; hits give low values | viability, % at 10 µM | actives 1.5% (n = 140,000);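 active = viability at or under a set limit, the compound median less 4 SD, cut at about 6% in these data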
# HUVEC inhibit = inhibitors of HUVEC proliferation, primary screen, cell-based, 384-well; actives 1.1% (n = 86,000); viability, % at 10 µM (by protocol); AID 648, 2007; CellTiter-Glo luminescence, 72 h; hits give low values;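 active = viability at or below 30%; inactive = viability above 30%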
# H69AR inhibit = proliferation blockers of H69AR lung cancer cells, primary screen, cell-based, human, 86K library; H69AR lung tumor viability, ATP luminescence, 72 h; hits give low values; viability, % at 10 µM; actives 6% (n = 85,000);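 active = viability at or below 40%; inactive = viability above 40%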;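 note: multidrug resistant small cell line overexpressing MRP-1 efflux transporter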
# Fibroblast inh = antiproliferative effect on LL 47 fibroblasts – human, LL 47 cells, CellTiter-Glo luminescence, primary screen. LL 47 human lung fibroblast viability, ATP luminescence; hits give low values. viability, % at 10 µM. actives 1.1% (n = 85,000);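 active = viability at or below 50% in the single dose screen; inactive = viability above 50%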;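 note: compound exposure lasted 72 h before the ATP readout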
#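 Benchmarks: Cell-only wells, no compound | Test system: LL 47 human lung fibroblasts, passage 12 or lower | Input: 1,150 cells/well | Measured by: CellTiter-Glo luminescence measuring cellular ATP | Medium: IMEM, 15% FBS supplement | Schedule: Overnight attachment after seeding, then 72 h compound exposure at 37 °C | Doses: Compound addition at 0.1% DMSO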
# Hits are given with their value; 0 = inactive; - = not tested or not shown. The sample as a whole holds a higher share of hits than the screen did.
SMILES,HCT116 PTEN-null,HCT116 bCat-KO,HUVEC inhibit,H69AR inhibit,Fibroblast inh
Cc1cc(C)nc(N/N=C/C(Cl)=C/c2ccccc2)n1,0,0,-,-,-
CCOc1cc2[nH]c(=O)n(Cc3ccc(C(=O)NCCOC)cc3)c(=O)c2cc1OCC,0,0,0,0,0
Cn1cnnc1SCC(=O)c1cc2ccccc2oc1=O,0,0,0,0,0
Cc1ccc(S(=O)(=O)N(CCCO)CC(O)CON=C2c3ccccc3-c3ccccc32)cc1 (stereo not drawn),0,0,-,-,-
C#CCN1C(=O)S/C(=C/C=C/c2ccc(N(C)C)cc2)C1=O,0,0,-,-,-
CC(C)(C)OC(=O)[C@H]1[C@H](c2ccc([N+](=O)[O-])cc2)C2(C(=O)c3ccccc3C2=O)C2c3ccccc3C=NN21 (stereo partly drawn),0,0,-,-,-
N#CC(=C1N=c2ccccc2=N1)c1c(O)[nH]c2ccccc12,0,0,-,-,-
Cc1cccc(C)c1NC(=O)C(c1ccccc1)N1CCC1=O (stereo not drawn),0,0,-,-,-
CCOc1ccccc1N=c1oc2cc(O)ccc2cc1C(=O)NCC1CCCO1 (stereo not drawn),0,0,0,0,0
O=C(OCc1ccccc1)C1CCCN1C(=O)c1ccccc1[N+](=O)[O-] (stereo not drawn),0,0,-,-,-
COc1cc(OC)cc(-c2nn[nH]n2)c1,0,0,-,-,-
O=C(Nc1nc2ccc(S(=O)(=O)N3CCCC3)cc2s1)c1ccco1,0,0,-,-,-
Cc1ccc(N=N/C(=C\O)C(=O)c2ccncc2)cc1,0,0,0,0,0
O=C(O)c1ccccc1C(=O)N(Cc1ccccc1)Cc1ccccc1,0,0,0,0,0
N=C1N(/N=C/c2ccccc2)C(=Nc2ccccc2)C(=S)N1c1ccccc1,0,0,0,1.6,0
Cc1ccc(N=CC2=C(O)CC(c3ccc(Cl)cc3)CC2=O)cc1 (stereo not drawn),0,0,-,-,-
CSc1nnc2n(-c3ccc(C)cc3)c(=O)c3c4c(sc3n12)COC(C(C)C)C4 (stereo not drawn),0,0,0,36.2,36.6
CC(Oc1cc(Cl)ccc1Cl)C(=O)N/N=C\c1ccnn1C (stereo not drawn),0,0,-,-,-
COc1cc2cc(C(c3nnnn3C3CCCC3)N3CCCCC3)c(=O)[nH]c2cc1OC (stereo not drawn),0,0,0,0,0
Cc1cccn2c(=O)c3cc(C(=O)NC(C)c4ccccc4)c(=N)n(CCCn4ccnc4)c3nc12 (stereo not drawn),-,-,0,12,0
COc1cccc(-n2cnc3sc(C)c(C)c3c2=O)c1,0,0,-,-,-
CC(=O)c1c(C)oc2c1C(=O)c1ccccc1C2=O,1.9,2.6,-,-,-
Brc1ccc(Nc2nc3ccccc3n3nnnc23)cc1,0,0,0,35.8,0
Cc1cc(C)c2c(n1)sc1c(N3CCOCC3)ncnc12,-,-,22,0,0
NS(=O)(=O)c1ccc(N2N=C(c3ccc(Br)cc3)CC2c2ccc(F)cc2)cc1 (stereo not drawn),1.2,0.7,-,-,-
SMILES,HCT116 PTEN-null,HCT116 bCat-KO,HUVEC inhibit,H69AR inhibit,Fibroblast inh
CCN(CC)CCOc1ccc2c(c1)C(=NO)c1cc(OCCN(CC)CC)ccc1-2,2.0,1.9,12,0,3.0
Cc1cccc(OCCCN2CCCCCC2)c1,0,0,0,0,0
CC(=O)NC1=NN(C(C)=O)C(C)(CS(=O)(=O)c2ccc3ccccc3c2)S1 (stereo not drawn),0,0,0,0,0
Cc1onc(-c2ccccc2)c1C(=O)N/N=C/c1ccc([N+](=O)[O-])s1,2.6,2.9,-,-,-
COc1cc2[nH]c(=O)n(CCCCCC(=O)NCCc3c[nH]c4ccccc34)c(=O)c2cc1OC,0,0,0,0,0
CCc1nnc(NC(=O)c2ccc(S(=O)(=O)N(CC)CC)cc2)s1,0,0,0,0,0
COc1ccc(CCNC(=O)C2CCCN(Cc3nc(-c4ccccc4C)oc3C)C2)cc1OC (stereo not drawn),0,0,0,0,0
NC(=S)NNC(=O)Nc1ccc(Cl)c(Cl)c1,0,0,-,-,-
Clc1ccc(-c2nc3cnccn3c2Nc2ccc3c(c2)OCO3)cc1,0,0,0,25.5,0
O=C(N/N=C/c1ccco1)c1cc(-c2ccc3ccccc3c2)n[nH]1,0,0,3.7,1.8,0
COc1ccc(-c2noc(-c3ccc(Br)o3)n2)cc1OC,0,0,29,0,0
CC1(C)Cc2c(C#N)c(OCC(=O)c3ccc(Cl)cc3)nc(-c3ccco3)c2CO1,0,0,0,0,42
Cc1cc(C)c(NC(=O)CN2C(=O)NC3(CCCCC3)C2=O)c(Cl)c1,0,0,0,28.7,0
Clc1ccc(N=c2ssnc2Cl)cc1,0,0,0,1.9,0
Cc1ccc(NC(=O)c2cccc(S(=O)(=O)N(C)c3ccccc3)c2)cc1S(=O)(=O)N1CCOCC1,0,0,-,-,-
CC(C)c1nn2c(=O)cc(O)nc2s1,0,0,-,-,-
COc1ccc(-n2c(COc3ccc(C)cc3)nnc2SCc2ccc(C#N)cc2)cc1,0,0,0,0,0
O=C(COC(=O)c1n[nH]c2ccccc12)NC(=O)NC12CC3CC(CC(C3)C1)C2,1.4,0,0,17.2,0
Cc1cccc(-c2nc(CN3CCCC(C(=O)NC4CCCCC4)C3)c(C)o2)c1 (stereo not drawn),0,0,0,39,0
Cc1cc(NCCCn2ccnc2)n2nc(C)c(-c3ccc(Cl)cc3)c2n1,0,5.5,2.3,1.1,15
C/C(=N\OCC(=O)Nc1c(C)cc(C)cc1C)c1ccc2c(c1)OCCO2,0,0,-,-,-
O=C(Nc1cccc(C(F)(F)F)c1)C12CC3CC(CC(C3)C1)C2,1.0,0.9,0,0,0
Cc1oc2c(c1C(=O)c1ccccc1)C(=O)C(=O)c1ccccc1-2,1.5,1.2,3.1,1.4,2.1
CCOC(=O)c1ccccc1NC(=O)c1n[nH]c(=O)c2ccccc12,3.1,0,-,-,-
OCCN1CCN(c2ncnc3c2sc2nc(N4CCOCC4)c4c(c23)CCC4)CC1,0,0,0,0,0
CCOc1ccccc1C(=O)N1CCC(n2nnc3cc(C)ccc32)CC1,0,0,0,0,0
